Assay results pooled from the literature.
PTGS2: Prostaglandin G/H synthase 2 (PTGS2, Homo sapiens, UniProt P35354)
SIGMAR1: Sigma non-opioid intracellular receptor 1 (SIGMAR1, Cavia porcellus, UniProt Q60492)
NPY2R: Neuropeptide Y receptor type 2 (NPY2R, Homo sapiens, UniProt P49146)
Rock2: Rho-associated protein kinase 2 (Rock2, Rattus norvegicus, UniProt Q62868)

Compound	target	test	system	conditions	inhibition
O=C(c1ccc(Cl)cc1)N(Cc1ccccc1)C1CCCCC1	Alpha-2B adrenergic receptor (ADRA2B, Homo sapiens, UniProt P18089)	cell-free assay	–	10 µM	7.2%
COC(=O)c1ccc(O)cc1	PTGS2	enzyme activity, inhibitor	–	15.63 µg/mL	53.2%
CC/C(=N\NC(=O)NCc1cccc(O)c1)c1ccc(O)c(C)c1O	NPM/ALK (Nucleophosmin/ALK tyrosine kinase receptor) (NPM1/ALK, Homo sapiens, UniProt P06748+Q9UM73)	enzyme activity, inhibitor	–	0.1 µM	-0.4%
COc1cc2c(cc1OC)CN(C(C)CCc1ccc(O)cc1)CC2 (stereo not drawn)	SIGMAR1	ligand displacement, radioligand	–	0.1 µM	34%
O=C(c1ccc(F)cc1)N(Cc1ccccc1)C1CCCCC1	NPY2R	cell-free assay	–	10 µM	-14%
C=C[C@@]1(C)C=C2CC[C@@H]3[C@](C)(CCC[C@@]3(C)C(=O)O)[C@H]2CC1	PTGS2	enzyme activity, inhibitor	–	0.49 µg/mL	7.14%
Cc1ccc(Nc2nccc(N(C)c3ccc4c(C)n(C)nc4c3)n2)cc1S(N)(=O)=O	Rock2	enzyme activity, inhibitor	–	10 µM	29%
CN(C)C1CCN(CC#Cc2nn(C3CCCC3)c3nc(NCc4ccccc4)ncc23)C1 (stereo not drawn)	Ribosomal protein S6 kinase beta-1 (RPS6KB1, Homo sapiens, UniProt P23443)	enzyme activity, inhibitor, FRET	–	1 µM	4%
O=c1cc(-c2ccc(O)c(O)c2)oc2cc(O)cc(O)c12	PTGS2	enzyme activity, inhibitor	–	0.49 µg/mL	45%
O=C1N=C(N2CCCCN2)S/C1=C\c1ccc(F)cc1O	NPY2R	ligand displacement, radioligand	–	10 µM	< 10%
CCN1CCN(Cc2ccc(NC(=O)c3ccc(C)c(Oc4ccnc5[nH]ccc45)c3)cc2C(F)(F)F)CC1	Scaffold protein ILK (ILK, Homo sapiens, UniProt Q13418)	target engagement in cells, inhibitor, chemoproteomics	Huh-7	1 µM	-36.8%
CN(Cc1ccc(NC(=O)C2=Cc3cc(-c4ccc(OCCCCCCCF)cc4)ccc3CCC2)cc1)C1CCOCC1	SIGMAR1	ligand displacement, radioligand	–	10 µM	14%
COc1cc(-c2cc(=O)c3c(O)cc(O)cc3o2)ccc1O	PTGS2	enzyme activity, inhibitor	–	0.49 µg/mL	0%
CNC(=O)c1cc(Oc2ccc(NC(=O)Nc3ccc(Cl)c(C(F)(F)F)c3)cc2)ccn1	Rock2	enzyme activity, inhibitor	–	0.3 µM	17%
COc1ccc(-c2cc(=O)c3c(O)cc(O[C@@H]4O[C@H](CO)[C@@H](O)[C@H](O)[C@H]4O)cc3o2)cc1O	PTGS2	enzyme activity, inhibitor	–	0.24 µg/mL	39.7%
CNC(=O)[C@@]12C[C@@H]1[C@@H](n1cnc3c(NC)nc(C#Cc4ccc(Cl)s4)nc31)[C@H](O)[C@@H]2O	SIGMAR1	ligand displacement, radioligand	–	10 µM	60 to 70%
O=C(O)c1ccc(O)cc1	PTGS2	enzyme activity, inhibitor	–	0.98 µg/mL	32.2%
Nc1ncnc2c1ncn2[C@@H]1O[C@H](CSCCNC(=O)NCc2ccccc2)[C@@H](O)[C@H]1O	Protein arginine N-methyltransferase 7 (PRMT7, Homo sapiens, UniProt Q9NVM4)	enzyme activity, inhibitor, radiometric	–	10 µM	> 75%
